The test system of experiment [1] is HeLa. Description: Cytotoxicity in HeLa cells assessed as PDT-induced ROS generation after 2 hrs by flow cytometry. It counts as functional, cell-based. The settings on record: Homo sapiens. A digest of the protocol:
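HeLa cells exposed to porphyrins at […] for 2 h, then irradiated with visible light. Intracellular ROS probed with 2,7-dichlorofluorescin (DCF). DCF fluorescence read by flow cytometry after 2 h of porphyrin treatment. Untreated cells served as baseline.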
On the technique in general: Flow cytometry measures light scatter and fluorescence of single cells or particles in a stream.

For experiment [2], the system named is HeLa. Description: Phototoxicity against HeLa cells assessed as photo-induced growth inhibition after 48 hrs by MTT assay. Format: functional, cell-based, Homo sapiens. A digest of the protocol:
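HeLa cells pre-incubated 1 h with a range of porphyrin concentrations. Without washing, cells were irradiated 1 h with a fluorescent lamp (530–620 nm; 0.44 mW/cm², 1.6 J/cm²). They were then incubated 48 h at 37 °C, and survival fraction was read by MTT. Non-irradiated cells served as dark controls.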
(Formazan colour is commonly taken as a measure of viable cells.)

Experiment [3] concerns HeLa. Description: Induction of apoptosis in HeLa cells assessed as accumulation at subG1 phase by FACS flow cytometry. Format: functional, cell-based. The settings on record: Homo sapiens. A digest of the protocol:
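HeLa cells treated with 0, 4.6, 9.2, 18.4, 27.6 or 36.8 μM porphyrin, then stained with propidium iodide. The sub-G1 population was measured from DNA content histograms by FACS flow cytometry and taken as apoptotic cells. Values are means ± S.D.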

Where [4] appears, read: Homo sapiens, HeLa, light or radiation study, 48 h.

Structures are written as SMILES. The source made the active and inactive calls. The calls are words filed in the database; no cut-off is given here.

Consider five compounds from ChEMBL document CHEMBL1147929, “Synthesis and in vitro photodynamic activities of water-soluble fluorinated tetrapyridylporphyrins as tumor photosensitizers” (Bioorg Med Chem Lett, 2007).

By IC50 is commonly meant the concentration that inhibits the measured activity by half.

In the case of `C[n+]1ccc(-c2c3nc(c(-c4cc[n+](C)cc4F)c4ccc([nH]4)c(-c4cc[n+](C)cc4F)c4nc(c(-c5cc[n+](C)cc5F)c5ccc2[nH]5)C=C4)C=C3)c(F)c1`, the outcome in the experiment on HeLa [1] was Active. Also, the half-inhibitory concentration (IC50) in the experiment on HeLa [2] (setting [4]) turned out to be 40000 nM. Moreover, the Activity entry in the experiment on HeLa [3] is “Dose-dependent effect”.

In the case of `C[n+]1cccc(-c2c3nc(c(-c4ccc[n+](C)c4F)c4ccc([nH]4)c(-c4ccc[n+](C)c4F)c4nc(c(-c5ccc[n+](C)c5F)c5ccc2[nH]5)C=C4)C=C3)c1F`, in the experiment with HeLa [1], the outcome was Active. The IC50 in the experiment with HeLa [2] (hela) came to 1100 nM. In the experiment on HeLa [3], the Activity result was “Dose-dependent effect”.

In the case of `C[n+]1ccc(-c2c3nc(c(-c4cc[n+](C)cc4)c4ccc([nH]4)c(-c4cc[n+](C)cc4)c4nc(c(-c5cc[n+](C)cc5)c5ccc2[nH]5)C=C4)C=C3)cc1`, in the experiment on HeLa [2] (setting [4]), the 50% inhibitory concentration (IC50) turned out to be 3000 nM.

For the compound `C[n+]1ccc(-c2c3nc(c(-c4cc[n+](C)cc4)c4ccc([nH]4)c(-c4cc[n+](C)cc4)c4ccc([nH]4)c(-c4cc[n+](C)cc4)c4nc2C=C4)C=C3)cc1`, the outcome in the experiment on HeLa [1] was Active.

For the compound `C[n+]1cc(F)c(-c2c3nc(c(-c4c(F)c[n+](C)cc4F)c4ccc([nH]4)c(-c4c(F)c[n+](C)cc4F)c4nc(c(-c5c(F)c[n+](C)cc5F)c5ccc2[nH]5)C=C4)C=C3)c(F)c1`, the outcome with HeLa [1] was Active. Moreover, the half-maximal inhibitory concentration (IC50) in the experiment with HeLa [2] (hela) is 870 nM.
